Data reported in ChEMBL document CHEMBL1926556, “Synthesis and biological activities of 2-[(heteroaryl)methyl]imidazolines” (Bioorg Med Chem, 2012).
Calls of active or inactive are those of the source. The rule behind the calls is not given here.

Legend:
Rattus norvegicus [1] = assay: Antihypertensive activity in Wistar rat assessed as inhibition of methoxamine-induced change in heart rate at 0.1 mg/kg, iv co-administered with 20 ug/kg/min methoxamine challenge; format: functional, organism-based; parameters: dose 0.1 mg/kg
In short: (§1)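 Male Wistar rats (200–290 g) anaesthetized with i.p. thiopental 70 mg/kg, maintained by thiopental infusion, 36–37 °C. Carotid catheter for BP/HR, jugular line for infusion. Methoxamine i.v. infusion 10 or 20 µg/kg/min began 10 min before 0.1 mg/kg i.v. bolus. Readout is ΔMAP or ΔHR from time 0. Five to seven rats per group; repeated-measures ANOVA.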

Rattus norvegicus [2] = assay: Antihypertensive activity in Wistar rat assessed as inhibition of methoxamine-induced change in blood pressure at 0.1 mg/kg, iv administered 10 mins after methoxamine challenge; format: functional; in short: as §1
Rattus norvegicus [3] = assay: Toxicity in Sprague-Dawley rat assessed as calm behavior at 10 to 2000 ug/kg, ip measured after 30 mins; format: organism-based; conditions: in vivo, 0.5 h
Rattus norvegicus [4] = assay: Antihypertensive activity in Wistar rat assessed as inhibition of methoxamine-induced change in heart rate at 0.1 mg/kg, iv administered 10 mins after methoxamine challenge; format: functional; in short: as §1
Rattus norvegicus [5] = assay: Toxicity in Sprague-Dawley rat assessed as reduced motor co-ordination at 10 to 2000 ug/kg, ip measured within 5 to 8 mins; format: organism-based; conditions: in vivo
In short: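 Male Sprague–Dawley rats (250–270 g) were handled by the experimenter one day before testing. Compound was dissolved in sterile saline and given i.p. If no loss of righting reflex occurred after 5 min, the dose was repeated, up to 2000 µg/kg cumulative. Animals were watched for righting reflex, locomotion, motor coordination and behaviour. Righting reflex was scored at 30 min.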

In the case of `Cl.Clc1cccc2cnn(CC3=NCCN3)c12`, the Activity (Rattus norvegicus [1]) is reported as “Active”, the Activity (Rattus norvegicus [2]) is reported as -47.7 mmHg and the Activity (Rattus norvegicus [3]) is reported as “Non-toxic”. For the same molecule, the Activity (Rattus norvegicus [4]) was -131.8 bpm and the Activity (Rattus norvegicus [5]) was “Toxic”.
